Active and inactive are the calls of the source. No cut-off for these calls is given here.
Experiments:
[1] = target: Acetylcholinesterase (Anopheles gambiae, UniProt Q869C3); experiment: (§1) Inhibition of recombinant full length Anopheles gambiae AChE1 expressed in baculovirus-infected Sf9 insect cells using acetylthiocholine iodide as substrate measured over 60 secs by Ellman's method
[2] = target: Acetylcholinesterase (Anopheles gambiae, UniProt Q869C3, G122S); experiment: Inhibition of recombinant full length Anopheles gambiae AChE1 G122S mutant expressed in baculovirus-infected Sf9 insect cells using acetylthiocholine iodide as substrate measured over 60 secs by Ellman's method
[3] = Selectivity ratio of IC50 for recombinant human AChE expressed in HEK293F cells to IC50 for recombinant full length Anopheles gambiae AChE1 expressed in baculovirus-infected Sf9 insect cells
Outline: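 Ratio of the hAChE IC50 divided by the higher of the AgAChE1 or AaAChE1 IC50. Each IC50 came from an Ellman assay (1 mM acetylthiocholine, 0.2 mM DTNB, pH 7.4, 30 °C) with eight concentrations up to 1 mM, using 2-3 replicates.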

[4] = (§2) Inhibition of recombinant full length Aedes aegypti AChE1 expressed in baculovirus-infected Sf9 insect cells using acetylthiocholine iodide as substrate measured over 60 secs by Ellman's method
Outline: (§3)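 Secreted, non-purified recombinant enzyme in growth medium, tested as enzyme source. Ellman assay at 30 °C in 0.1 M phosphate buffer pH 7.4 with 0.2 mM DTNB and 1 mM acetylthiocholine iodide; A412 followed over 60 s. Compound (100 mM DMSO stock) tested at eight concentrations, maximum 1 mM. Activity set relative to eight uninhibited controls per plate; IC50 from three-parameter variable-slope fit; 2-3 independent replicates.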

[5] = target: Acetylcholinesterase (Homo sapiens, UniProt P22303); experiment: Inhibition of recombinant human AChE expressed in HEK293F cells using acetylthiocholine iodide as substrate measured over 60 secs by Ellman's method; design: species or system HEK293
[6] = test system: Acetylcholinesterase (Anopheles gambiae), Q869C3 [G122S]; experiment: Inhibition of recombinant full length Anopheles gambiae AChE1 G122S mutant expressed in baculovirus-infected Sf9 insect cells up to 1 mM using acetylthiocholine iodide as substrate measured over 60 secs by Ellman's method; outline: as §3
[7] = target: Acetylcholinesterase (Anopheles gambiae) (UniProt Q869C3); experiment: Inhibition of recombinant full length Anopheles gambiae AChE1 expressed in baculovirus-infected Sf9 insect cells at 1 mM using acetylthiocholine iodide as substrate measured over 60 secs by Ellman's method; outline: as §3
[8] = test system: Aedes aegypti; experiment: Inhibition of recombinant full length Aedes aegypti AChE1 expressed in baculovirus-infected Sf9 insect cells at 1 mM using acetylthiocholine iodide as substrate measured over 60 secs by Ellman's method; outline: as §3
[9] = target: Acetylcholinesterase (Anopheles gambiae) (UniProt Q869C3); experiment: as §1
[10] = test system: Aedes aegypti; experiment: as §2; outline: as §3
[11] = test system: Aedes aegypti; experiment: Insecticidal activity against five days old adult Aedes aegypti Mombasa assessed as mortality at 100 mM applied topically on upper part of pronotum after 48 hrs (reference value: 7 to 8%); format: functional; settings: topical
[12] = test system: Anopheles gambiae; experiment: Insecticidal activity against five days old adult Anopheles gambiae Kisumu assessed as mortality at 1 nmol applied topically on upper part of pronotum after 24 hrs; format: functional
[13] = test system: Aedes aegypti; experiment: Insecticidal activity against 3rd instar larvae of Aedes aegypti Mombasa assessed as mortality at 500 uM administered via de-chlorinated tap water after 48 hrs (reference value: 0 to 2%); format: functional
[14] = test system: Anopheles gambiae; experiment: Insecticidal activity against five days old adult Anopheles gambiae Kisumu assessed as mortality at 2 mM applied topically on upper part of pronotum after 48 hrs (reference value: 13 to 38%); format: functional; settings: topical
[15] = test system: Anopheles gambiae; experiment: Insecticidal activity against five days old adult Anopheles gambiae Kisumu assessed as mortality at 10 mM applied topically on upper part of pronotum after 24 hrs (reference value: 8 to 16%); format: functional; settings: topical
[16] = test system: Anopheles gambiae; experiment: Insecticidal activity against five days old adult Anopheles gambiae Kisumu assessed as mortality at 10 nmol applied topically on upper part of pronotum after 24 hrs; format: functional
[17] = test system: Aedes aegypti; experiment: Insecticidal activity against 3rd instar larvae of Aedes aegypti Mombasa assessed as mortality at 50 uM administered via de-chlorinated tap water after 24 hrs; format: functional
Outline: (§4)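 Kenyan strains were reared at 27-28 °C, about 80% humidity, 12/12 h light. Per compound and concentration, 25 third-instar larvae were placed in 100 ml de-chlorinated water containing the compound and kept under insectary conditions. The negative control was plain water; the positive control was propoxur at 25 µM. Mortality was scored at 24 h; 75 treated and 50 control larvae in total.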

[18] = test system: Aedes aegypti; experiment: Insecticidal activity against 3rd instar larvae of Aedes aegypti Mombasa assessed as mortality at 500 uM administered via de-chlorinated tap water after 24 hrs; format: functional; outline: as §4
[19] = test system: Aedes aegypti; experiment: Insecticidal activity against five days old adult Aedes aegypti Mombasa assessed as mortality at 10 mM applied topically on upper part of pronotum after 24 hrs (reference value: 3 to 15%); format: functional; settings: topical
[20] = test system: Anopheles gambiae; experiment: Insecticidal activity against 3rd instar larvae of Anopheles gambiae Kisumu assessed as mortality at 500 uM administered via de-chlorinated tap water after 24 hrs; format: functional; outline: as §4
[21] = test system: Anopheles gambiae; experiment: Insecticidal activity against five days old adult Anopheles gambiae Kisumu assessed as mortality at 2 mM applied topically on upper part of pronotum after 24 hrs (reference value: 3 to 17%); format: functional; settings: topical
[22] = test system: Aedes aegypti; experiment: Insecticidal activity against 3rd instar larvae of Aedes aegypti Mombasa assessed as mortality at 50 uM administered via de-chlorinated tap water after 48 hrs (reference value: 0 to 4%); format: functional
[23] = test system: Anopheles gambiae; experiment: Insecticidal activity against five days old adult Anopheles gambiae Kisumu assessed as mortality at 100 mM applied topically on upper part of pronotum after 48 hrs (reference value: 15 to 24%); format: functional; settings: topical
[24] = test system: Aedes aegypti; experiment: Insecticidal activity against five days old adult Aedes aegypti Mombasa assessed as mortality at 100 mM applied topically on upper part of pronotum after 24 hrs (reference value: 3%); format: functional; settings: topical
[25] = test system: Anopheles gambiae; experiment: Insecticidal activity against five days old adult Anopheles gambiae Kisumu assessed as mortality at 0.2 nmol applied topically on upper part of pronotum after 24 hrs; format: functional
[26] = test system: Anopheles gambiae; experiment: Insecticidal activity against 3rd instar larvae of Anopheles gambiae Kisumu assessed as mortality at 500 uM administered via de-chlorinated tap water after 48 hrs; format: functional
[27] = test system: Aedes aegypti; experiment: Insecticidal activity against five days old adult Aedes aegypti Mombasa assessed as mortality at 0.2 nmol applied topically on upper part of pronotum after 24 hrs; format: functional
[28] = test system: Anopheles gambiae; experiment: Insecticidal activity against 3rd instar larvae of Anopheles gambiae Kisumu assessed as mortality at 50 uM administered via de-chlorinated tap water after 24 hrs; format: functional; outline: as §4
[29] = test system: Aedes aegypti; experiment: Insecticidal activity against five days old adult Aedes aegypti Mombasa assessed as mortality at 1 nmol applied topically on upper part of pronotum after 24 hrs; format: functional
[30] = test system: Anopheles gambiae; experiment: Insecticidal activity against five days old adult Anopheles gambiae Kisumu assessed as mortality at 100 mM applied topically on upper part of pronotum after 24 hrs (reference value: 9 to 10%); format: functional; settings: topical
[31] = test system: Aedes aegypti; experiment: Insecticidal activity against five days old adult Aedes aegypti Mombasa assessed as mortality at 2 mM applied topically on upper part of pronotum after 48 hrs (reference value: 3 to 12%); format: functional; settings: topical
[32] = test system: Aedes aegypti; experiment: Insecticidal activity against five days old adult Aedes aegypti Mombasa assessed as mortality at 10 mM applied topically on upper part of pronotum after 48 hrs (reference value: 3 to 15%); format: functional; settings: topical
[33] = test system: Anopheles gambiae; experiment: Insecticidal activity against 3rd instar larvae of Anopheles gambiae Kisumu assessed as mortality at 50 uM administered via de-chlorinated tap water after 48 hrs; format: functional
[34] = test system: Aedes aegypti; experiment: Insecticidal activity against five days old adult Aedes aegypti Mombasa assessed as mortality at 2 mM applied topically on upper part of pronotum after 24 hrs (reference value: 2 to 10%); format: functional; settings: topical
[35] = test system: Aedes aegypti; experiment: Insecticidal activity against five days old adult Aedes aegypti Mombasa assessed as mortality at 10 nmol applied topically on upper part of pronotum after 24 hrs; format: functional
[36] = test system: Anopheles gambiae; experiment: Insecticidal activity against five days old adult Anopheles gambiae Kisumu assessed as mortality at 10 mM applied topically on upper part of pronotum after 48 hrs (reference value: 14 to 22%); format: functional; settings: topical

COc1ccc(NC(=S)NCCN2CCCCC2)cc1
IC50 [1]: 29 µM
IC50 [2]: 94 µM
Ratio IC50 [3]: 4
IC50 [4]: 28 µM
IC50 [5]: 120 µM

COc1ccc(NC(S)=NCCN2CCC(C)CC2)cc1
IC50 [1]: > 200 µM
IC50 [2]: > 200 µM
IC50 [4]: > 200 µM
IC50 [5]: > 200 µM

COc1ccccc1N=C(S)NCCN1CCOCC1
IC50 [1]: > 200 µM
IC50 [4]: > 200 µM
inhibition [6]: inactive
IC50 [5]: > 200 µM

COc1ccc(NC(S)=NCCN2CCC(C)CC2)cc1Cl
inhibition [7]: 90%
inhibition [8]: 90%
inhibition [9]: Dose-dependent effect
IC50 [1]: 0.96 µM
IC50 [2]: 24 µM
Ratio IC50 [3]: 13
IC50 [4]: 0.63 µM
inhibition [10]: Dose-dependent effect
IC50 [5]: 12 µM

COc1ccc(NC(=S)NCCN(C)C)cc1Cl
IC50 [1]: 18 µM
IC50 [2]: 17 µM
Ratio IC50 [3]: 3
IC50 [4]: 16 µM
IC50 [5]: 46 µM

COc1ccccc1NC(=S)NCCN1CCCCC1
IC50 [1]: 29 µM
IC50 [2]: 66 µM
Ratio IC50 [3]: 1
IC50 [4]: 22 µM
IC50 [5]: 32 µM

COc1ccc(NC(=S)NCCN(C)C)cc1
mortality at 100000 µM [11]: 17%
mortality [12]: 32%
mortality at 500 µM [13]: 3%
mortality at 2000 µM [14]: 36%
mortality at 10000 µM [15]: 43%
mortality [16]: 55%
mortality at 50 µM [17]: 4%
mortality at 500 µM [18]: 1%
mortality at 10000 µM [19]: 12%
mortality at 500 µM [20]: 3%
mortality at 2000 µM [21]: 17%
mortality at 50 µM [22]: 5%
IC50 [1]: > 200 µM
IC50 [2]: > 200 µM
mortality at 100000 µM [23]: 67%
mortality at 100000 µM [24]: 12%
mortality [25]: 0%
mortality at 500 µM [26]: 16%
IC50 [4]: > 200 µM
mortality [27]: 1%
mortality at 50 µM [28]: 4%
mortality [29]: 0%
mortality at 100000 µM [30]: 59%
mortality at 2000 µM [31]: 11%
mortality at 10000 µM [32]: 21%
IC50 [5]: > 200 µM
mortality at 50 µM [33]: 5%
mortality at 2000 µM [34]: 11%
mortality [35]: 12%
mortality at 10000 µM [36]: 50%

CN(C)CCNC(=S)Nc1ccccc1Cl
IC50 [1]: 17 µM
IC50 [2]: > 200 µM
IC50 [4]: 14 µM
IC50 [5]: > 200 µM

S=C(NCCN1CCCCC1)Nc1cccc(Cl)c1
IC50 [1]: 140 µM
IC50 [2]: 22 µM
Ratio IC50 [3]: 1
IC50 [4]: 120 µM
IC50 [5]: 190 µM

S=C(NCCN1CCOCC1)Nc1cccc(Cl)c1
IC50 [1]: 68 µM
IC50 [2]: > 200 µM
Ratio IC50 [3]: > 3
IC50 [4]: 53 µM
IC50 [5]: > 200 µM

From ChEMBL document CHEMBL4033657, “N-Aryl-N'-ethyleneaminothioureas effectively inhibit acetylcholinesterase 1 from disease-transmitting mosquitoes” (Eur J Med Chem, 2017)
